Activity calls are given as the source filed them. The rule behind the calls is not given here.

Drawing on ChEMBL document CHEMBL4477258, “Ca-asp bound X-ray structure and inhibition of Bacillus anthracis dihydroorotase (DHOase)” (Bioorg Med Chem, 2016), this text covers Activity, Kd and ΔTm for twelve compounds.

The target in assay [1] is T1, Dihydroorotase (Bacillus anthracis) (UniProt Q81WF0).
T1 sequence (whole entry): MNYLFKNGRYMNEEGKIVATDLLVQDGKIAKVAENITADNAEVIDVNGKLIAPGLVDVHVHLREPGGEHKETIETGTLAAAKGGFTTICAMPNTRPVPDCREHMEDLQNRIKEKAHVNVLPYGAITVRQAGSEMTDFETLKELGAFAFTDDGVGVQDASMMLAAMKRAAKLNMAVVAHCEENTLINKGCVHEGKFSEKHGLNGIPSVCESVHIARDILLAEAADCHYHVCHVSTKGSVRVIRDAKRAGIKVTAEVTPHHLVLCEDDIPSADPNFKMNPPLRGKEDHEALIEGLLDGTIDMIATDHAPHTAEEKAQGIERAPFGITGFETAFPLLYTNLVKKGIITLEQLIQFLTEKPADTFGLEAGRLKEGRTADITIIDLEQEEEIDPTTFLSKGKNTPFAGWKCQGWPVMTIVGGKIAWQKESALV
Kind of assay: Inhibition of Bacillus anthracis Sterne His-tagged DHOase expressed in Escherichia coli BL21(DE3) Gold cells using DHO as substrate assessed as enzyme activity at 25 or 400 uM preincubated for 10 mins followed by substrate addition measured after 30 mins by DAMO-TSC reagent based colorimetric assay relative to control. Set-up: scale not given: the % may be the effect or the level left. The note with it: Bacillus anthracis str. Sterne. Put shortly:
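Reverse reaction run in duplicate. Fragments at 400 μM or compounds at 25 μM final, 10 min at room temperature. 10 μL of 320 μM DHO added, 30 min reaction, quenched with acidic DAMO-TSC. Colour developed 16 h in the dark, A540 read.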

The target in assay [2] is T2, Dihydroorotase (Bacillus anthracis, UniProt Q81WF0).
T2 sequence (Q81WF0 whole entry): T1 sequence (whole entry)
Kind of assay: Binding affinity to Bacillus anthracis Sterne His-tagged DHOase expressed in Escherichia coli BL21(DE3) Gold cells by surface plasmon resonance analysis. Set-up: species or system Bacillus anthracis str. Sterne. Put shortly:
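His-tag-cleaved DHOase amine-coupled to a CM5 chip at pH 4.5. Ethanolamine-blocked channel used as reference. Compounds run at 0–200 μM (2-fold dilutions) in PBS-P with 2% DMSO and 0.5 mM TCEP, at 10 μL/min and 25 °C. KD taken from steady-state affinity fit of equilibrium response. SD from three independent experiments.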

Assay [3] has as its target T1, Dihydroorotase (Bacillus anthracis). Kind of assay: Binding affinity to Bacillus anthracis Sterne His-tagged DHOase expressed in Escherichia coli BL21(DE3) Gold cells assessed as change in melting temperature at 400 uM incubated for 10 mins by SYPRO orange dye based fluorescence thermal shift assay. As to conditions: Bacillus anthracis str. Sterne. Put shortly:
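Histidine-tagged DHOase at 5 μM final in 50 mM MES pH 6.5, 0.01% CHAPS, 150 mM NaCl, 2 mM TCEP. Fragment added at 400 μM final and incubated 10 min at room temperature, then SYPRO Orange at 10X diluted from 5000X stock. Heated 25 to 95 °C at […], fluorescence read at ex/em 470/623 nm. Tm shift >2 °C scored as a hit.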

In assay [4] the target is T2, Dihydroorotase. Put plainly: (§1) Binding affinity to Bacillus anthracis Sterne His-tagged DHOase expressed in Escherichia coli BL21(DE3) Gold cells in presence of N-carbamyl-L-aspartate by surface plasmon resonance analysis. Set-up: species or system Bacillus anthracis str. Sterne. Put shortly:
(§2)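 His-tag-cleaved DHOase immobilized on a CM5 chip, with a blank reference channel. Compounds run at 0–200 μM (2-fold dilutions) at 25 °C, 10 μL/min, in PBS-P with 2% DMSO, 0.5 mM TCEP and 1 mM Ca-asp. KD taken from steady-state affinity fit. SD from three independent experiments.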

Assay [5] has as its target T1, Dihydroorotase (Bacillus anthracis). The assay is described as §1. The note with it: Bacillus anthracis str. Sterne. Put shortly:
as §2

By Kd is commonly meant the concentration at which binding is half-saturated. In general, ΔTm refers to the change in melting temperature against a reference sample. Take `COc1ccc2[nH]c3c(c2c1)CCNC31CCOCC1`: the Activity in assay [1] was less than 50%. Besides, the Kd at Dihydroorotase [2] (read-out: Kd) amounted to 380 µM; on Dihydroorotase [4] (read-out: Kd) it was 314 µM. For the same compound, the ΔTm in assay [3] is more than 2 °C.

On to `COc1ccc2[nH]c3c(c2c1)CCNC3(NC#N)SC` (stereo not drawn), for which the Kd is 21 to 119 µM on Dihydroorotase [2] (read-out: Kd) and 144 µM at Dihydroorotase [4] (read-out: Kd).

As to `CCC1NCCn2cccc21` (stereo not drawn), the Activity in assay [1] is less than 50%. The Kd at Dihydroorotase [2] (read-out: Kd) lay within 67 to 334 µM. Further, the ΔTm in assay [3] was more than 2 °C. Moreover, the outcome in assay [5] was Active.

As for `COc1ccc2[nH]c3c(c2c1)CCNC3`, the figures for the Kd at Dihydroorotase [2] (read-out: Kd) and at Dihydroorotase [4] (read-out: Kd) were 588 µM and 675 µM, respectively.

With `CCS(=O)(=O)N(C)c1ccc(C(=O)N2CCCC2)cc1`, the Activity in assay [1] was less than 50%. The Kd at Dihydroorotase [2] (read-out: Kd) lay in the range of 67 to 334 µM. Besides, the ΔTm in assay [3] was more than 2 °C. In addition, the outcome in assay [5] was Active.

As for `CSC1(NC#N)NCCc2c1[nH]c1ccc(F)cc21` (stereo not drawn), in assay [1], the Activity was less than 50%. Besides, the ΔTm in assay [3] was more than 2 °C. The dissociation constant (Kd) on Dihydroorotase [4] (read-out: Kd) is more than 1000 µM.

Take `CCC(=O)Nc1cc(OC)cc(OC)c1`: in assay [1], the Activity is less than 50%. Besides, the Kd at Dihydroorotase [2] (read-out: Kd) came to 157 µM; at Dihydroorotase [4] (read-out: Kd), 281 µM. In addition, the ΔTm in assay [3] was more than 2 °C.

For the compound `CCC(=O)Nc1ccc(OC)cc1OC`, the Activity in assay [1] was less than 50%. The Kd at Dihydroorotase [2] (read-out: Kd) and on Dihydroorotase [4] (read-out: Kd) was 170 µM in each case. In addition, in assay [3], the ΔTm was more than 2 °C.

`COc1ccc2[nH]c3c(c2c1)CN(C(C)=O)CC3`: the Activity in assay [1] is less than 50%. Besides, the Kd turned out to be 205 µM on Dihydroorotase [2] (read-out: Kd) and 215 µM on Dihydroorotase [4] (read-out: Kd). In assay [3], the ΔTm was more than 2 °C.

As for `Cc1ccc2[nH]c3c(c2c1)CCNC3`, the Kd entry at Dihydroorotase [2] and at Dihydroorotase [4] was “Not Active” throughout.

On to `Cn1ccc2c(CO)cccc21`, for which the Activity in assay [1] is less than 50%. Moreover, the Kd on Dihydroorotase [2] (read-out: Kd) was 67 to 334 µM. In addition, the ΔTm in assay [3] is more than 2 °C. In addition, in assay [5], the result was Active.

For the compound `COc1ccc2[nH]c(CN)cc2c1`, the Kd result at Dihydroorotase [2] was “Not Active”.
